In ChEMBL document CHEMBL3228045, “1-(Dichloroacetyl)-1,2,3,4-tetrahydro-6-quinolinol esters. New potent antiamebic agents” (J Med Chem, 1979):

Tests used:
[1] = Antiamebic activity against Entamoeba criceti infected in hamster assessed as reduction of trophozoites in cecum administered intragastric gavage bid for three consecutive days by microscopy; format: functional; conditions: Caecum, po
How it was run: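 Vehicle: 10% gelatin suspension, given by intragastric gavage in two split portions daily (morning and afternoon) for 3 consecutive days, dosed as (mg/kg)/day. Colony infection rate was at least 90%. Five hamsters per group at three twofold dose levels. The day after the last dose, cecal-wall scrapings in saline were examined microscopically at 43×. An animal with no trophozoites counted as cleared.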

[2] = Antiamebic activity against trophozoite form of Entamoeba criceti infected in hamster assessed as reduction in spontaneous infection in cecum administered intragastric gavage as single dose by microscopy; format: functional; conditions: Caecum, po
How it was run: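 Hamsters with spontaneous Entamoeba criceti infection were given one oral dose of drug. ED50 is reported ± SE in mg/kg po.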

[3] = Antiamebic activity against Entamoeba criceti infected in hamster assessed as reduction of trophozoites in cecum administered intragastric gavage as four dose by microscopy; format: functional; conditions: Caecum, po
Rattus norvegicus = test: Toxicity in rat assessed as mortality at 10 mg/kg, po by acute test; format: organism-based; parameters: dose 10 mg/kg, route oral; conditions: in vivo
Hamster = test: Toxicity in hamster assessed as mortality at 10 mg/kg, po by acute test; format: organism-based; parameters: dose 10 mg/kg, route oral; conditions: cricetinae, in vivo

CN(C(=O)C(Cl)Cl)c1ccc(OC(=O)c2ccco2)cc1 [DILOXANIDE FUROATE]
ED50 [1]: > 3.2 mg/kg

O=C(CCl)N1CCCc2cc(O)ccc21
ED50 [1]: 2 mg/kg

O=C(Oc1ccc2c(c1Cl)CCCN2C(=O)C(Cl)Cl)c1cccs1
ED50 [1]: 0.22 mg/kg

O=C(N1CCCc2cc(O)ccc21)C(Cl)(Cl)Cl
ED50 [1]: 3 mg/kg

O=C(Oc1ccc2c(c1)CCCN2C(=O)C(Cl)Cl)c1ccccc1
ED50 [1]: 0.2 mg/kg | ED50 [2]: 1.6 mg/kg

CCCC(=O)Oc1ccc2c(c1)CCCN2C(=O)C(Cl)Cl
ED50 [1]: 0.75 mg/kg

O=C(C(Cl)Cl)N1CCCc2cc(O)ccc21
ED50 [1]: 1.2 mg/kg

O=C(C(Cl)Cl)N1CCCc2c1ccc(O)c2Cl
ED50 [1]: 0.5 mg/kg

O=C(Oc1ccc2c(c1)CCCN2C(=O)C(Cl)Cl)c1cccs1
ED50 [1]: 0.16 mg/kg | ED50 [2]: 4.8 mg/kg

CCOCCN(Cc1ccc(Oc2ccc([N+](=O)[O-])cc2)cc1)C(=O)C(Cl)Cl [ETOFAMIDE]
ED50 [3]: 0.38 mg/kg

O=C(Oc1ccc2c(c1)CCCN2C(=O)C(Cl)Cl)c1ccco1 [QUINFAMIDE]
ED50 [1]: 0.2 mg/kg | ED50 [2]: 0.75 mg/kg | Activity (Rattus norvegicus): Non-toxic | Activity (Hamster): Non-toxic

O=C(Oc1ccc2c(c1Br)CCCN2C(=O)C(Cl)Cl)c1cccs1
ED50 [1]: 1.24 mg/kg

CCCCCC(=O)Oc1ccc2c(c1)CCCN2C(=O)C(Cl)Cl
ED50 [1]: 1.75 mg/kg

O=C(Oc1ccc2c(c1Br)CCCN2C(=O)C(Cl)Cl)c1ccco1
ED50 [1]: 0.39 mg/kg

O=C(C(Cl)Cl)N1CCCc2c1ccc(O)c2Br
ED50 [1]: 0.56 mg/kg

O=C(Oc1ccc2c(c1Cl)CCCN2C(=O)C(Cl)Cl)c1ccco1
ED50 [1]: 0.21 mg/kg

CNC(=O)Oc1ccc2c(c1)CCCN2C(=O)C(Cl)Cl
ED50 [1]: 5.7 mg/kg
